Experimental data reported in ChEMBL document CHEMBL4229449, “Synthesis and antimicrobial studies of hydrazone derivatives of 4-[3-(2,4-difluorophenyl)-4-formyl-1H-pyrazol-1-yl]benzoic acid and 4-[3-(3,4-difluorophenyl)-4-formyl-1H-pyrazol-1-yl]benzoic acid” (Bioorg Med Chem Lett, 2018).
Values after ≈ are worked out from the molar mass of the structure shown. Active and inactive are the calls of the source. No cut-off for these calls is given here.

Tests used:
Bacillus subtilis = experiment: Antimicrobial activity against Bacillus subtilis by broth microdilution method; assay type: functional
Pseudomonas aeruginosa = experiment: Antimicrobial activity against Pseudomonas aeruginosa by broth microdilution method; assay type: functional, organism-based
Acinetobacter baumannii = experiment: Antimicrobial activity against Acinetobacter baumannii by broth microdilution method; assay type: functional
Klebsiella aerogenes = experiment: Antimicrobial activity against Enterobacter aerogenes by broth microdilution method; assay type: functional, organism-based
Staphylococcus aureus [1] = experiment: Antimicrobial activity against Staphylococcus aureus by broth microdilution method; assay type: functional
HEK293 [2] = experiment: Cytotoxicity against human HEK293 cells assessed as reduction in cell viability at 25 to 50 ug/ml after 24 hrs by resazurin dye based method; details: hek293, 24 h
How it was run: (§1)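 HEK-293 human embryonic kidney cells were exposed to test compounds at 25 and 50 μg/mL and incubated for 24 h. Growth inhibition was read by resazurin assay and expressed as percent cell viability.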

[3] = tested on: Panel NCI-60 (60 carcinoma cell lines); experiment: Cytotoxicity against human NCI60 cells assessed as reduction in cell viability at 10 uM after 24 hrs by resazurin dye based method
HEK293 [4] = experiment: Cytotoxicity against human HEK293 cells assessed as reduction in cell viability at 50 ug/ml after 24 hrs by resazurin dye based method; details: hek293, 24 h; how it was run: as §1
Staphylococcus aureus [5] = experiment: Antimicrobial activity against methicillin-resistant Staphylococcus aureus by broth microdilution method; assay type: functional
Staphylococcus aureus [6] = experiment: Growth inhibition of methicillin-sensitive Staphylococcus aureus UAMS-1 after 20 to 24 hrs by resazurin dye based method; assay type: functional
Staphylococcus aureus [7] = experiment: Growth inhibition of methicillin-resistant Staphylococcus aureus LAC after 20 to 24 hrs by resazurin dye based method; assay type: functional

| Compound | MIC (Bacillus subtilis) | MIC (Pseudomonas aeruginosa) | MIC (Acinetobacter baumannii) | MIC (Klebsiella aerogenes) | MIC (Staphylococcus aureus [1]) | Activity (HEK293 [2]) | Activity [3] | Activity (HEK293 [4]) [%] | MIC (Staphylococcus aureus [5]) | MIC (Staphylococcus aureus [6]) [µg/mL] | MIC (Staphylococcus aureus [7]) [µg/mL] |
| --- | --- | --- | --- | --- | --- | --- | --- | --- | --- | --- | --- |
| O=C(O)c1cn(C2CC2)c2cc(N3CCNCC3)c(F)cc2c1=O [CIPROFLOXACIN] | 1.56 µg/mL (≈ 4.71 µM) |  |  |  |  |  |  |  |  |  |  |
| COLISTIN |  | 0.78 µg/mL | 12.5 µg/mL | 0.39 µg/mL |  |  |  |  |  |  |  |
| O=C(O)c1ccc(-n2cc(/C=N/Nc3ccc(F)cc3)c(-c3ccc(F)c(F)c3)n2)cc1 | 25 µg/mL (≈ 57.3 µM) | inactive | 6.25 µg/mL (≈ 14.3 µM) | inactive | 25 µg/mL (≈ 57.3 µM) | Non-Toxic | Non-Toxic | > 80 | 25 µg/mL (≈ 57.3 µM) |  |  |
| O=C(O)c1ccc(-n2cc(/C=N/Nc3ccc(Br)cc3)c(-c3ccc(F)c(F)c3)n2)cc1 | 1.56 µg/mL (≈ 3.14 µM) | inactive | 0.78 µg/mL (≈ 1.57 µM) | inactive | 3.12 µg/mL (≈ 6.27 µM) | Non-Toxic | Non-Toxic | > 80 | 1.56 µg/mL (≈ 3.14 µM) | 12.5 (≈ 25.1 µM) | 12.5 (≈ 25.1 µM) |
| O=C(O)c1ccc(-n2cc(/C=N/Nc3ccc(F)cc3)c(-c3ccc(F)cc3F)n2)cc1 | 6.25 µg/mL (≈ 14.3 µM) | inactive | 6.25 µg/mL (≈ 14.3 µM) | inactive | 25 µg/mL (≈ 57.3 µM) |  |  |  | 25 µg/mL (≈ 57.3 µM) |  |  |
| O=C(O)c1ccc(-n2cc(/C=N/Nc3c(F)c(F)cc(F)c3F)c(-c3ccc(F)c(F)c3)n2)cc1 | 6.25 µg/mL (≈ 12.7 µM) | inactive | inactive | inactive | 12.5 µg/mL (≈ 25.5 µM) |  |  |  | 12.5 µg/mL (≈ 25.5 µM) |  |  |
| O=C(O)c1ccc(-n2cc(/C=N/Nc3c(F)c(F)c(F)c(F)c3F)c(-c3ccc(F)cc3F)n2)cc1 | inactive | inactive | inactive | inactive | inactive |  |  |  | inactive |  |  |
| O=C(O)c1ccc(-n2cc(/C=N/N3CCCCC3)c(-c3ccc(F)cc3F)n2)cc1 | inactive | inactive | inactive | inactive | inactive |  |  |  | inactive |  |  |
| O=C(O)c1ccc(-n2cc(/C=N/Nc3ccccc3F)c(-c3ccc(F)cc3F)n2)cc1 | 12.5 µg/mL (≈ 28.6 µM) | inactive | 12.5 µg/mL (≈ 28.6 µM) | inactive | 25 µg/mL (≈ 57.3 µM) | Non-Toxic | Non-Toxic | > 80 | 25 µg/mL (≈ 57.3 µM) |  |  |
| O=C(O)c1ccc(-n2cc(/C=N/Nc3cccc(F)c3)c(-c3ccc(F)c(F)c3)n2)cc1 | 12.5 µg/mL (≈ 28.6 µM) | inactive | 6.25 µg/mL (≈ 14.3 µM) | inactive | 12.5 µg/mL (≈ 28.6 µM) | Non-Toxic | Non-Toxic | > 80 | 12.5 µg/mL (≈ 28.6 µM) |  |  |
| O=C(O)c1ccc(-n2cc(/C=N/Nc3ccc([N+](=O)[O-])cc3)c(-c3ccc(F)c(F)c3)n2)cc1 | inactive | inactive | inactive | inactive | inactive |  |  |  | inactive |  |  |
| CN[C@H](CC(C)C)C(=O)N[C@H]1C(=O)N[C@@H](CC(N)=O)C(=O)N[C@H]2C(=O)N[C@H]3C(=O)N[C@H](C(=O)N[C@H](C(=O)O)c4cc(O)cc(O)c4-c4cc3ccc4O)[C@H](O)c3ccc(c(Cl)c3)Oc3cc2cc(c3O[C@@H]2O[C@H](CO)[C@@H](O)[C@H](O)[C@H]2O[C@H]2C[C@](C)(N)[C@H](O)[C@H](C)O2)Oc2ccc(cc2Cl)[C@H]1O [VANCOMYCIN] |  |  |  |  | 6.25 µg/mL (≈ 4.31 µM) |  |  |  | 12.5 µg/mL (≈ 8.63 µM) |  |  |
| O=C(O)c1ccc(-n2cc(/C=N/Nc3c(F)c(F)cc(F)c3F)c(-c3ccc(F)cc3F)n2)cc1 | inactive | inactive | inactive | inactive | inactive |  |  |  | inactive |  |  |
| O=C(O)c1ccc(-n2cc(/C=N/Nc3ccccc3F)c(-c3ccc(F)c(F)c3)n2)cc1 | 12.5 µg/mL (≈ 28.6 µM) | inactive | 6.25 µg/mL (≈ 14.3 µM) | inactive | 12.5 µg/mL (≈ 28.6 µM) | Non-Toxic | Non-Toxic | > 80 | 12.5 µg/mL (≈ 28.6 µM) |  |  |
| O=C(O)c1ccc(-n2cc(/C=N/Nc3cccc(C(=O)O)c3)c(-c3ccc(F)cc3F)n2)cc1 | inactive | inactive | inactive | inactive | inactive |  |  |  | inactive |  |  |
| O=C(O)c1ccc(-n2cc(/C=N/Nc3cc(F)ccc3F)c(-c3ccc(F)cc3F)n2)cc1 | 3.12 µg/mL (≈ 6.87 µM) | inactive | 12.5 µg/mL (≈ 27.5 µM) | inactive | 12.5 µg/mL (≈ 27.5 µM) |  |  |  | 12.5 µg/mL (≈ 27.5 µM) |  |  |
| O=C(O)c1ccc(-n2cc(/C=N/Nc3cc(F)ccc3F)c(-c3ccc(F)c(F)c3)n2)cc1 | 3.12 µg/mL (≈ 6.88 µM) | inactive | 6.25 µg/mL (≈ 13.8 µM) | inactive | inactive | Non-Toxic | Non-Toxic | 69 | inactive |  |  |
| O=C(O)c1ccc(-n2cc(/C=N/Nc3ccc(C(F)(F)F)cc3)c(-c3ccc(F)c(F)c3)n2)cc1 | 0.78 µg/mL (≈ 1.6 µM) | inactive | 3.12 µg/mL (≈ 6.41 µM) | inactive | 0.78 µg/mL (≈ 1.6 µM) | Non-Toxic | Non-Toxic | > 80 | 0.78 µg/mL (≈ 1.6 µM) | 6.25 (≈ 12.8 µM) | 3.12 (≈ 6.41 µM) |
| O=C(O)c1ccc(-n2cc(/C=N/Nc3ccc(Cl)cc3Cl)c(-c3ccc(F)c(F)c3)n2)cc1 | 0.78 µg/mL (≈ 1.6 µM) | inactive | 3.12 µg/mL (≈ 6.41 µM) | inactive | 1.56 µg/mL (≈ 3.2 µM) |  |  |  | 1.56 µg/mL (≈ 3.2 µM) | 6.25 (≈ 12.8 µM) | 6.25 (≈ 12.8 µM) |
| O=C(O)c1ccc(-n2cc(/C=N/Nc3ccccc3)c(-c3ccc(F)cc3F)n2)cc1 | 25 µg/mL (≈ 59.8 µM) | inactive | 25 µg/mL (≈ 59.8 µM) | inactive | 25 µg/mL (≈ 59.8 µM) | Non-Toxic | Non-Toxic | > 80 | 25 µg/mL (≈ 59.8 µM) |  |  |
| O=C(O)c1ccc(-n2cc(/C=N/Nc3cccc(F)c3)c(-c3ccc(F)cc3F)n2)cc1 | 12.5 µg/mL (≈ 28.6 µM) | inactive | 6.25 µg/mL (≈ 14.3 µM) | inactive | 25 µg/mL (≈ 57.3 µM) | Non-Toxic | Non-Toxic | > 80 | 25 µg/mL (≈ 57.3 µM) |  |  |
| O=C(O)c1ccc(N/N=C/c2cn(-c3ccc(C(=O)O)cc3)nc2-c2ccc(F)c(F)c2)cc1 | inactive | inactive | inactive | inactive | inactive |  |  |  | inactive |  |  |
| O=C(O)c1ccc(-n2cc(/C=N/Nc3ccc(Br)cc3)c(-c3ccc(F)cc3F)n2)cc1 | 12.5 µg/mL (≈ 25.1 µM) | inactive | 1.56 µg/mL (≈ 3.14 µM) | inactive | 12.5 µg/mL (≈ 25.1 µM) | Non-Toxic | Non-Toxic | > 80 | 12.5 µg/mL (≈ 25.1 µM) | 25 (≈ 50.3 µM) | 25 (≈ 50.3 µM) |
| O=C(O)c1ccc(-n2cc(/C=N/Nc3ccccc3)c(-c3ccc(F)c(F)c3)n2)cc1 | 25 µg/mL (≈ 59.8 µM) | inactive | 6.25 µg/mL (≈ 14.9 µM) | inactive | 25 µg/mL (≈ 59.8 µM) | Non-Toxic | Non-Toxic | > 80 | 25 µg/mL (≈ 59.8 µM) |  |  |
| O=C(O)c1ccc(-n2cc(/C=N/Nc3ccc(Cl)cc3Cl)c(-c3ccc(F)cc3F)n2)cc1 | 0.78 µg/mL (≈ 1.6 µM) | inactive | 12.5 µg/mL (≈ 25.7 µM) | inactive | 3.12 µg/mL (≈ 6.41 µM) | Non-Toxic | Non-Toxic | > 80 | 0.78 µg/mL (≈ 1.6 µM) | 25 (≈ 51.3 µM) | 12.5 (≈ 25.7 µM) |
| CN1CCN(/N=C/c2cn(-c3ccc(C(=O)O)cc3)nc2-c2ccc(F)cc2F)CC1 | inactive | inactive | inactive | inactive | inactive |  |  |  | inactive |  |  |
| O=C(O)c1ccc(-n2cc(/C=N/Nc3ccc(Cl)cc3)c(-c3ccc(F)c(F)c3)n2)cc1 | 6.25 µg/mL (≈ 13.8 µM) | inactive | 1.56 µg/mL (≈ 3.44 µM) | inactive | 6.25 µg/mL (≈ 13.8 µM) | Non-Toxic | Non-Toxic | > 80 | 6.25 µg/mL (≈ 13.8 µM) |  |  |
| O=C(O)c1ccc(N/N=C/c2cn(-c3ccc(C(=O)O)cc3)nc2-c2ccc(F)cc2F)cc1 | inactive | inactive | inactive | inactive | inactive |  |  |  | inactive |  |  |
| CN1CCN(/N=C/c2cn(-c3ccc(C(=O)O)cc3)nc2-c2ccc(F)c(F)c2)CC1 | inactive | inactive | inactive | inactive | inactive |  |  |  | inactive |  |  |
| O=C(O)c1ccc(-n2cc(/C=N/Nc3ccc([N+](=O)[O-])cc3)c(-c3ccc(F)cc3F)n2)cc1 | inactive | inactive | inactive | inactive | inactive |  |  |  | inactive |  |  |
